Here are results for four molecules from ChEMBL document CHEMBL2424618, “Design, synthesis and ex vivo evaluation of colon-specific azo based prodrugs of anticancer agents” (Bioorg Med Chem Lett, 2013).

By pIC50 is commonly meant −log10 of the IC50, conventionally taken in molar units. Lower therefore signals a high IC50.

Series [1] is described as follows: Cytotoxicity against human COLO320DM cells after 48 hrs by MTT assay. The following applies: COLO 320DM. The class given is functional, cell-based. Put shortly:
(§1)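 MTT colorimetric microculture assay in human colorectal cells, 5 × 10⁵ per well. After 48 h, cells incubated at 37 °C in 0.1% DMSO with compound. Sample removed, cells washed with PBS pH 7.4, MTT added. After 4 h, […] added and absorbance read at 595 nm. Triplicates; IC50 given as mean SD, p < 0.05 significant.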
On the technique in general: Tetrazolium assays rely on reduction of a dye to a coloured formazan, in cell work by metabolically active cells.

The test system of a further series is HT-29. Briefly: Cytotoxicity against human HT-29 cells after 48 hrs by MTT assay. In kind it is functional, cell-based. The conditions noted are these: HT-29, 48 h. In short, it runs like this:
as §1

Another series has as its system COLO 205. Briefly: Cytotoxicity against human COLO205 cells after 48 hrs by MTT assay. In kind it is functional, cell-based. The following applies: COLO 205, 48 h. Put shortly: as §1
The nature of series [2]: Prodrug activation in rat fecal material after 24 hrs. In kind it is ADME, tissue-based, Feces. Put shortly:
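About 1 g fresh rat feces per tube with prodrug in phosphate buffer pH 7.4, diluted with 5 ml buffer to 50 µg/ml, incubated at 37 °C. Aliquots taken over time and read by double-beam UV spectrophotometry at compound-specific wavelengths. Cumulative % release at 24 h; mean SD, n = 6.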

Series [3] can be described thus: Prodrug activation in rat large intestine mucosa in presence of azoreductase. In kind it is tissue-based. Put shortly:
(§2)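 Cecal content, small-intestine content, SI mucosa or LI mucosa taken from Wistar rats and suspended in cold PBS pH 7.4 as 10% (w/v) slurry. Cecal content bubbled with nitrogen. Other tissues homogenized and centrifuged to 2% w/w. All stored at −20 °C. Prodrug incubated with each preparation, azo-bond cleavage followed by UV, and % drug release determined.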

A short description of series [4]: Prodrug activation in rat small intestine content in presence of azoreductase. The class given is tissue-based. In short, it runs like this: as §2
Series [5] can be described thus: Prodrug activation in rat small intestine mucosa in presence of azoreductase. In kind it is tissue-based. Put shortly:
as §2

Series [6] can be described thus: Prodrug activation in rat cecum content in presence of azoreductase. In kind it is tissue-based, Caecum. In short, it runs like this: as §2
A short description of series [7]: Chemical stability of the compound in 0.1 N HCl solution at pH 1.2. The conditions noted are these: buffer. In kind it is physicochemical. In short, it runs like this:
(§3)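 Prodrug held in acidic buffer (pH 1.2, 0.1 N HCl) or basic buffer (pH 7.4) at 37 °C. Aliquots withdrawn at time intervals and remaining prodrug read by UV spectrophotometry at compound-specific wavelengths (306/256, 274/284 or 280/260 nm for acid/pH 7.4). Release reported as % after 24 h; mean SD, n = 6.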

The nature of series [8]: Chemical stability of the compound in phosphate buffer at pH 7.4. In kind it is physicochemical. Put shortly:
as §3

pIC50: −log10 of the molar value.

For `Nc1ccn([C@@H]2O[C@H](CO)[C@@H](O)C2(F)F)c(=O)n1` [GEMCITABINE], the negative logarithm of the IC50 (pIC50) in series [1] was 5.41; in the series on HT-29, 5.71; in the series with COLO 205, 5.49.
On to `CN(Cc1cnc2nc(N)nc(N)c2n1)c1ccc(C(=O)N[C@@H](CCC(=O)O)C(=O)O)cc1` [METHOTREXATE], for which the pIC50 was 5.28 in series [1], 5.46 in the series on HT-29 and 5.49 with COLO 205.
For the molecule `O=c1nc(/N=N/c2ccc(O)cc2)ccn1[C@@H]1O[C@H](CO)[C@@H](O)C1(F)F`, the pIC50 in [1] was 5.43; in the series on HT-29 it was 5.58; in the series on COLO 205, 5.48. The Drug metabolism stood at 71% in series [2]; 5% in series [3]; 5% in series [4]; 5% in [5]; 70% in [6]. Moreover, the Stability entry in [7] and in series [8] was “Stable” each time.
For the molecule `COC(=O)CC[C@H](NC(=O)c1ccc(N(C)Cc2cnc3nc(/N=N/c4ccc(O)cc4)nc(/N=N/c4ccc(O)cc4)c3n2)cc1)C(=O)OC`, the pIC50 in [1] is 5.24; with HT-29, 5.41; in the series on COLO 205 it was 5.38. The Drug metabolism is listed as 64% in [2]; 5% in series [3]; 5% in [4]; 5% in series [5]; 70% in [6]. Also, the Stability result in series [7] and in [8] was “Stable” throughout.
